Results reported in ChEMBL document CHEMBL3593217, “Synthesis and bioactivity of a Goralatide analog with antileukemic activity” (Bioorg Med Chem, 2015).
Activity calls are given as the source filed them. The calls are words filed in the database; no cut-off is given here. Peptide text beside a SMILES is read from it. * marks the point of attachment. Cbz = O=C(OCc1ccccc1)*; OBn = c1ccc(CO*)cc1; OtBu = CC(C)(C)O*; tBu = CC(C)(C)*

Tests used:
U-251 = assay: Cytotoxicity against human U251 cells assessed as reduction of clonogenicity at 10 uM after 1 to 2 weeks by crystal violet staining; format: functional, cell-based
Procedure, shortened: (§1)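 Clonogenic survival: 1000 cells plated per well, then grown with or without peptide for 1–2 weeks before colonies were scored. Peptide stock was 25 mM in DMSO.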

HEK-293T = assay: Cytotoxicity against human 293T cells assessed as reduction of clonogenicity at 10 uM after 1 to 2 weeks by crystal violet staining; format: cell-based; procedure, shortened: as §1
HL-60 [1] = assay: Cytotoxicity against human HL60 cells assessed as cell viability at 1 to 100 uM after 24 hrs by MTT assay; format: functional, cell-based
Procedure, shortened: (§2)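 Cells exposed to peptide at a range of concentrations for 24 h, with DMSO as negative control. Tetrazolium (MTS-type) viability reagent added, then 1–2 h at 37 °C. Read-out is OD at 490 nm. Run in triplicate; significance by Student's t-test against untreated and DMSO-treated cells. Peptide stock was 25 mM in DMSO, stored at −20 °C.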

NALM-6 [2] = assay: Cytotoxicity against human NALM6 cells assessed as cell viability at 1 to 100 uM after 24 hrs by MTT assay; format: functional, cell-based; procedure, shortened: as §2
HEL [3] = assay: Cytotoxicity against human HEL cells assessed as cell viability at 1 to 100 uM after 24 hrs by MTT assay; format: functional, cell-based; procedure, shortened: as §2
HL-60 [4] = assay: Cytotoxicity against human HL60 cells assessed as cell viability after 24 hrs by MTT assay; format: functional, cell-based; procedure, shortened: as §2
HUVEC = assay: Cytotoxicity against human HUVEC cells assessed as cell viability after 24 hrs by MTT assay; format: cell-based; procedure, shortened: as §2
[5] = Chemical stability of the compound in DMSO after 7 days; format: physicochemical; conditions: 168 h
Procedure, shortened: (§3)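 Peptide kept in organic solvent (DMSO, CDCl₃ or MeOH) and watched for decomposition, read at 12 h and at 7 days.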

[6] = Chemical stability of the compound in CDCl3 after 7 days; format: physicochemical; conditions: 168 h; procedure, shortened: as §3
[7] = Chemical stability of the compound in MeOH after 7 days; format: physicochemical; conditions: 168 h; procedure, shortened: as §3
[8] = Half life in human plasma; format: ADME, cell-free
HL-60 [9] = assay: Cytotoxicity against human HL60 cells assessed as cell viability at 50 uM after 24 hrs by MTT assay; format: functional, cell-based; procedure, shortened: as §2
NALM-6 [10] = assay: Cytotoxicity against human NALM6 cells assessed as cell viability at 50 uM after 24 hrs by MTT assay; format: functional, cell-based; procedure, shortened: as §2
HEL [11] = assay: Cytotoxicity against human HEL cells assessed as cell viability at 50 uM after 24 hrs by MTT assay; format: functional, cell-based; procedure, shortened: as §2
[12] = Chemical stability of the compound in DMSO after 12 hrs; format: physicochemical; procedure, shortened: as §3
[13] = Chemical stability of the compound in CDCl3 after 12 hrs; format: physicochemical; procedure, shortened: as §3
[14] = Chemical stability of the compound in MeOH after 12 hrs; format: physicochemical; procedure, shortened: as §3

Stability [5] | Stability [6] | Stability [7] | half-life [8] [min] | Stability [12] | Stability [13] | Stability [14] | SMILES | Activity (U-251) | Activity (HEK-293T) | Activity (HL-60 [1]) | Activity (NALM-6 [2]) | Activity (HEL [3]) | Activity (HL-60 [4]) | Activity (HUVEC) | inhibition (HL-60 [9]) | inhibition (NALM-6 [10]) | inhibition (HEL [11])
Stable | Stable | Stable | – | – | – | – | CC(=O)N[C@@H](COC(C)(C)C)C(=O)N[C@@H](CC(=O)OC(C)(C)C)C(=O)N[C@@H](CCCCNC(=O)OCc1ccccc1)C(=O)N1CCC[C@H]1C(=O)OCc1ccccc1 (Ac-S(tBu)D(OtBu)K(Cbz)P-OBn) | Active | Toxic | Active | Active | Active | Dose-dependent effect | Dose-dependent effect | – | – | –
– | – | – | 4.5 | Unstable | Unstable | Unstable | CC(=O)N[C@@H](CO)C(=O)N[C@@H](CC(=O)O)C(=O)N[C@@H](CCCCN)C(=O)N1CCC[C@H]1C(=O)O [GORALATIDE] (Ac-SDKP-OH) | – | – | – | – | – | – | – | inactive | inactive | inactive
